HNF4A DNA FP = change in binding of human HNF4 alpha to DNA | AID 1224865 | activity change, % at 10 µM | 0.3% of 360,000 active | P41235 | HNF4a-FITC DNA binding, fluorescence polarization, 1 h; in the data active = activity change above about 30%, passing the limit was not always enough
aDG glyco up = alpha-DG glycosylation activation | Pro5-aDG cells, alpha-DG glycosylation AlphaScreen (IIH6); 0% Pro5, 100% B10-LARGE cell signal | activation, % at 10 µM | 0.22% of 360,000 active | AID 624168;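 active = activation of at least 8% versus controls, or a plate z-score of at least 8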;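 note: Pro5 are CHO cells carrying HIG-tagged alpha-DG that lacks glycosylation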
Rev-erbA mod = modulates human Rev-erb alpha binding to DNA. P20393. Rev-erbα–FITC-DNA binding, fluorescence polarization, 90 min. activity, % at 10 µM. 0.79% of 370,000 active. AID 1259318;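 active = activity above about 14%, limit read from the data; passing the limit was not always enough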
CSN deneddyl inh = CSN deneddylation inhibition; 0.38% of 360,000 active; inhibition, % at 12.5 µM; AID 651999; Q92905; Purified CSN, SCF-Nedd8-OG deneddylation, fluorescence polarization;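 active = pattern-corrected inhibition above about 35%, with an unprinted fluorescence ratio check between 0.5 and 1.5, limit read from the data, passing the limit was not always enough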
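Schedule: reaction 90 min, room temperature / Assay system: HEK293T-derived human Csn5 enzyme / Input: Csn5 at 0.24 nM final / Measure: inhibition of Csn5 cleavage, % / Control set: substrate-only high control, full reaction low control / Technique: fluorescence polarization of the substrate / Buffer or medium: Tris/NaCl/DTT buffer, pH 7.5 / Reagent: SCFSkp2-Nedd8OG substrate at 10 nM final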
CSN deneddyl val = validation of inhibitors of human CSN-mediated cullin deneddylation. shares compounds with CSN deneddyl inh. Csn5 deneddylation of SCF-Nedd8OG, fluorescence polarization, 90 min. inhibition, % at 16.6 µM. 62% of 540 active. AID 720654; in the data active = inhibition above about 50%
MMP-2 counter = blocks human MMP-2 in a CSN deneddylation counter-screen | shares compounds with CSN deneddyl inh | recombinant MMP-2, FRET substrate fluorescence, 60 min | inhibition, % at 16.6 µM | 33% of 540 active | AID 720655;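 active = corrected plate-normalized z-score of 5 or more, or -5 or less, or inhibition of 15% or more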
Target sequence (P08253 whole entry, looked up): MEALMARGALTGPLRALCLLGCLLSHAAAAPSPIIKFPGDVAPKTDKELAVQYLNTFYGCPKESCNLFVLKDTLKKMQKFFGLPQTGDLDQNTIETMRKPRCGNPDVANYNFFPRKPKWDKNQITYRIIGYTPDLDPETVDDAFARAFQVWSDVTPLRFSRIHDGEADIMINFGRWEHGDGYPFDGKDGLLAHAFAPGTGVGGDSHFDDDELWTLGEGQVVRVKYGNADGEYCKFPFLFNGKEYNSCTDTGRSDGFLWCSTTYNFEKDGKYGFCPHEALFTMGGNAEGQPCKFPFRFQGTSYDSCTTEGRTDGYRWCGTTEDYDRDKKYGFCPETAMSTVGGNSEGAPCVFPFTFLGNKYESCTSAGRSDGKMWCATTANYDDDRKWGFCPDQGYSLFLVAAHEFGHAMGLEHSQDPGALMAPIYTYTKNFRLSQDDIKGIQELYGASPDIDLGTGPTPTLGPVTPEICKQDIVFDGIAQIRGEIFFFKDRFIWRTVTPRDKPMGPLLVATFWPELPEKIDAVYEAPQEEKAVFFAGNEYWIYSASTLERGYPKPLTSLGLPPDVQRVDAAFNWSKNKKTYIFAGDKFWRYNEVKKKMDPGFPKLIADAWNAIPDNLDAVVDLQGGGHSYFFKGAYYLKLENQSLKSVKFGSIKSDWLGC
Thrombin counter = counter-screen for CSN deneddylation inhibitors: bovine thrombin inhibition. shares compounds with CSN deneddyl inh. bovine thrombin cleavage of Ub4-pepOG, fluorescence polarization. inhibition, % at 16.6 µM. 49% of 540 active. AID 720656;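 active = inhibition at or above a set limit, with a fluorescence interference ratio between 0.5 and a set maximum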
Of the large screens only hits and unclear results are named; the others gave an inactive call (follow-up assays come after a bar, where shown). Compounds with a hit are over-represented: about 1.5% of the library has one in this group of screens.

CCCCCC[C@H](CC)CN(C(=O)Oc1ccccc1)c1ccccc1	none (no result: HNF4A DNA FP, aDG glyco up, CSN deneddyl inh)
CCCN(CCC)CC(O)Cn1cc(/C=C/C(=O)c2cccs2)c2ccccc21 (stereo not drawn)	CSN deneddyl inh 41.6 | CSN deneddyl val 70.7 | MMP-2 counter inactive | Thrombin counter 34.6
CCN1C(=O)/C(=C/N2CCc3ccccc32)SC1=S	CSN deneddyl inh 37.0 (no result: Rev-erbA mod) | CSN deneddyl val 103.9 | MMP-2 counter inactive | Thrombin counter inactive
COC(=O)c1ccc(C2c3[nH]c4ccccc4c3C[C@H]3C(=O)N(C)CC(=O)N23)cc1 (stereo partly drawn)	none
O=C1NC(=S)S/C1=C/c1ccc(N2CCOCC2)o1	CSN deneddyl inh 118.3 (no result: Rev-erbA mod) | CSN deneddyl val 100.1 | MMP-2 counter -25.0 | Thrombin counter inactive
CC(=O)N1c2cc(S(=O)(=O)N3CCN(c4ccccc4F)CC3)c(Br)cc2CC1C (stereo not drawn)	none (no result: HNF4A DNA FP, aDG glyco up, CSN deneddyl inh)
CCOC(=O)N1C(=O)C[C@](Sc2ccc(OC)cc2)(C(=O)N2CCN(c3ncccn3)CC2)[C@H]1c1ccc(OC)cc1	none (no result: HNF4A DNA FP, aDG glyco up, CSN deneddyl inh)
O=c1oc2ccccc2n1CSC1=NCCS1	none
O=C(c1ccc(Cl)c(Cl)c1)N1CCC(Oc2cccnc2)CC1	none (no result: HNF4A DNA FP, aDG glyco up, CSN deneddyl inh)
CCCCn1c(NC(=O)c2ccccc2)c(C#N)c2nc3ccccc3nc21	HNF4A DNA FP 85.4, CSN deneddyl inh 69.1 | CSN deneddyl val inactive | MMP-2 counter inactive | Thrombin counter inactive
CCOc1ccccc1C(=O)NCc1ccc2c(c1)OCO2	none
N#Cc1c(NC(=O)c2ccc(Br)o2)n(-c2ccccc2)c2nc3ccccc3nc12	HNF4A DNA FP 87.8, CSN deneddyl inh 39.4 | CSN deneddyl val 93.9 | MMP-2 counter inactive | Thrombin counter inactive
Cc1cc(C(=O)Nc2cccc(C(=O)O)c2)c(C)o1	none
COc1cc(/C=C2\SC(=S)N(C(C(=O)O)c3ccccc3)C2=O)ccc1O (stereo not drawn)	CSN deneddyl inh 39.0 | CSN deneddyl val 73.4 | MMP-2 counter inactive | Thrombin counter 60.7
N[C@@H]1[C@@H](O)[C@H](O)[C@@H](CO)O[C@H]1O	none (no result: HNF4A DNA FP, aDG glyco up, CSN deneddyl inh)
O=C1/C(=C\c2ccc(O)c(O)c2)SC(=S)N1Cc1ccccc1	HNF4A DNA FP 68.0, CSN deneddyl inh 55.3 | CSN deneddyl val inactive | MMP-2 counter inactive | Thrombin counter 68.1
Cc1ccc(-c2nc3cccnc3s2)cc1NC(=O)c1ccco1	none
Nc1cccc2c1C(=O)N(C(=O)/C=C/c1ccc(F)cc1)C2=O	CSN deneddyl inh 37.3 | CSN deneddyl val 69.3 | MMP-2 counter inactive | Thrombin counter inactive
CCOc1ccc(N(CC(=O)Nc2c(C)n(C)n(-c3ccccc3)c2=O)S(=O)(=O)c2ccc3c(c2)N(C(=O)C2CCC2)CC3)cc1	none (no result: HNF4A DNA FP, aDG glyco up, CSN deneddyl inh)
O=C(O)c1cccc(N2C(=O)/C(=C/c3ccc(SCc4ccc(Cl)cc4)o3)SC2=S)c1	CSN deneddyl inh 45.7 | MMP-2 counter inactive | Thrombin counter 48.9
CC(=O)c1cccc(NC(=O)/C=C/c2ccc([N+](=O)[O-])s2)c1	CSN deneddyl inh 35.5 | CSN deneddyl val 96.7 | MMP-2 counter inactive | Thrombin counter inactive
C#CCNC(=O)C[C@H]1C[C@@]2(C(=O)OC)C(=C[C@H](C(C)(C)C)O[C@@H]2C)N(Cc2ccco2)C1=O	none (no result: HNF4A DNA FP, aDG glyco up, CSN deneddyl inh)
Cc1cc2c(=Cc3ccc(N(C)C)cc3)c3ccccc3n2[n+]1C	CSN deneddyl inh 86.3 | CSN deneddyl val inactive | MMP-2 counter inactive | Thrombin counter 60.1
C#CCOCCOCCOCCNc1nc(N2CCN(C(=O)CCCCCCCCCCNC(=O)[C@H]([C@@H](C)CC)n3cc(CCCCCN)nn3)CC2)nc(N2CCN(C(=O)CCCCCCCCCCNC(=O)[C@@H]([C@H](C)O)n3cc(C)nn3)CC2)n1	none (no result: Rev-erbA mod)
CC(=O)OC[C@]12CC[C@H]3[C@@](C)(CC[C@H]4C(C)(C)CCC[C@]34C)[C@@H]1CC(C1=CC(=O)OC1O)O2 (stereo partly drawn)	CSN deneddyl inh 35.3 | CSN deneddyl val inactive | MMP-2 counter inactive | Thrombin counter inactive
COc1ccc(C(=O)C2CCCN(S(=O)(=O)c3ccc(C(C)=O)cc3)C2)c(C)c1 (stereo not drawn)	none
CCC(C)n1c(NC(=O)c2ccccc2)c(C#N)c2nc3ccccc3nc21 (stereo not drawn)	HNF4A DNA FP 32.6, CSN deneddyl inh 50.3 | CSN deneddyl val 156.1 | MMP-2 counter inactive | Thrombin counter 54.0
O=C(Nc1sc2c(c1C(=O)O)CCC2)c1ccco1	none
CCOC(=O)SC1=N/C(=C\c2ccc(N(C)C)cc2)C(=O)S1	HNF4A DNA FP 78.9, CSN deneddyl inh 42.6 | CSN deneddyl val 79.9 | MMP-2 counter inactive | Thrombin counter 46.3
CC(=O)Nc1ccc2c(c1)-c1ccc(F)cc1C2	none
CCOC(=O)/C(=C\c1ccc(N2CCC(c3ccccc3)=N2)cc1)C(C)=O	CSN deneddyl inh 38.0 | CSN deneddyl val 20.1 | MMP-2 counter -58.0 | Thrombin counter 27.5
O=C(Nc1nc2c(Br)cccc2s1)c1ccc2c(c1)OCCO2	none (no result: HNF4A DNA FP, aDG glyco up, CSN deneddyl inh)
CC1=Nc2ccccc2/C1=C/c1sc(=N)n(-c2nccs2)c1O	CSN deneddyl inh 44.2 (no result: Rev-erbA mod) | CSN deneddyl val inactive | MMP-2 counter 16.5 | Thrombin counter 43.5
Cc1nn(-c2ccccc2)c(C)c1/C=C1\C(=O)N(C)C(=S)N1C	none
COc1cc2cc3c(N)c(C(=O)Nc4sc(C)c(C)c4C#N)sc3nc2cc1OC	CSN deneddyl inh 73.8 | CSN deneddyl val 81.7 | MMP-2 counter inactive | Thrombin counter inactive
CCC(=O)c1cn(CC(=O)O)c2ccccc12	none
CCOc1cc(/C=C2\SC(=S)N(C(C(=O)O)c3ccccc3)C2=O)ccc1O (stereo not drawn)	CSN deneddyl inh 40.7 | CSN deneddyl val 80.5 | MMP-2 counter inactive | Thrombin counter 55.2
O=C(Nc1ccccc1)c1cn2ccccc2n1	none
CCOc1ccc(N(C)c2ccc(/C=C3/SC(=S)NC3=O)cc2)cc1	CSN deneddyl inh 87.4 | CSN deneddyl val inactive | MMP-2 counter 23.7 | Thrombin counter 65.9
Cc1ccc(/C=C2\SC(=S)N(Cc3ccccc3)C2=O)o1	CSN deneddyl inh 115.0 | CSN deneddyl val 107.7 | MMP-2 counter inactive | Thrombin counter 23.9
N#C/C(=C\c1ccccc1)C(=O)NC(=O)Oc1ccccc1	none
COc1cc(/C=C2/SC(=S)N(Cc3ccccc3)C2=O)ccc1O	HNF4A DNA FP 68.5, CSN deneddyl inh 56.9 | CSN deneddyl val 58.2 | MMP-2 counter inactive | Thrombin counter inactive

Compound activity deposited in PubChem BioAssay by Sanford-Burnham Center for Chemical Genomics.
